Results: ChEMBL document CHEMBL3763092, “Design and synthesis of pyrrolobenzodiazepine-gallic hybrid agents as p53-dependent and -independent apoptogenic signaling in melanoma cells” (Eur J Med Chem, 2016)
Calls of active or inactive are those of the source. No cut-off for these calls is given here.

Experiments:
A-375 [1] = test: Cytotoxicity against human A375 cells expressing p53 wild type assessed as cell viability at 1 uM after 24 hrs by MTT assay; format: functional; conditions: A-375, 24 h, read-out: Activity
Outline: (§1)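 Cells were exposed to compound at 1 µM for 24 h, then growth and viability were read by MTT assay. Media: A375 in DMEM; RPMI7951 and MCF-7 in MEM; A549 in RPMI1640; H1299 in DMEM-F12; all with 10% FCS and penicillin/streptomycin, at 37 °C and 5% CO2. Fibroblasts came from adult foreskin. DMSO stocks were 10 mM.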

[2] = Cytotoxicity against human fibroblast cells expressing p53 wild type assessed as cell viability at 1 uM after 24 hrs by MTT assay; format: cell-based; conditions: read-out: Activity; outline: as §1
MCF7 = test: Cytotoxicity against human MCF7 cells expressing p53 wild type assessed as cell viability at 1 uM after 24 hrs by MTT assay; format: functional; conditions: MCF7, 24 h, read-out: Activity; outline: as §1
A549 = test: Cytotoxicity against human A549 cells assessed as cell viability at 1 uM after 24 hrs by MTT assay; format: functional; conditions: A549, 24 h, read-out: Activity; outline: as §1
[3] = Cytotoxicity against p53 knockout human H1299 cells assessed as cell viability at 1 uM after 24 hrs by MTT assay; format: functional; conditions: NCI-H1299, 24 h, read-out: Activity; outline: as §1
[4] = Cytotoxicity against human RPMI7951 cells expressing p53 mutant assessed as cell viability at 1 uM after 24 hrs by MTT assay; format: functional; conditions: RPMI-7951, 24 h, read-out: Activity; outline: as §1
RPMI-7951 [5] = test: Induction of apoptosis in human RPMI7951 cells expressing p53 mutant assessed as increased release of cathepsin D to cytosol at 0.5 uM by immunofluorescent staining analysis; format: functional, cell-based
Outline: (§2)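 RPMI7951 cells on coverslips (1 × 10^4) were treated with 0.5 µM for 24 h. Immunofluorescence steps: fixation in 4% formaldehyde, permeabilization with 0.5% Triton X-100, blocking with 5% BSA. Primary antibodies: rabbit anti-cathepsin D and mouse anti-LAMP-1 at 1:500, cytochrome c and COX IV at 1:1000, 1 h at RT. Secondary antibodies for 30 min. DAPI counterstain.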

A-375 [6] = test: Induction of reactive oxygen species generation in human A375 cells expressing p53 wild type assessed as increase in intracellular H2O2 level at 0.5 uM after 24 hrs by DCFH-DA staining based fluorescence analysis; format: functional, cell-based
Outline: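 A375 cells were treated with 0.5 µM for 0, 12 and 24 h and stained with DCFH-DA to detect intracellular H2O2.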

A-375 [7] = test: Induction of apoptosis in human A375 cells expressing p53 wild type assessed as increase in bax mRNA level by RT- qPCR analysis; format: functional, cell-based; conditions: TDE = time-dependent effect
Outline: (§3)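 Quantitative real-time PCR on A375 cells over a time course, measuring p53, bax and bcl-xl mRNA normalized to GAPDH mRNA.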

A-375 [8] = test: Effect on cell cycle distribution in human A375 cells expressing p53 wild type assessed as number of cells at S-phase at 0.5 uM after 24 hrs by FACS analysis (reference value: 13.8 %); format: functional
A-375 [9] = test: Induction of apoptosis in human A375 cells expressing p53 wild type assessed as increase in cleaved caspase-3 levels at 0.5 uM after 24 hrs by western blot analysis; format: functional, cell-based
Outline: (§4)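 A375 cells were exposed to 0.5 µM for 24 h, and lysates were immunoblotted with specific antibodies (p53, Cdc25c, p-Chk1, Bcl-xL, PARP, caspase-3). GAPDH served as loading control. Three independent experiments.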

A-375 [10] = test: Increase in Chk1 phosphorylation in human A375 cells expressing p53 wild type at 0.5 uM after 24 hrs by western blot analysis; format: functional, cell-based; outline: as §4
A-375 [11] = test: Induction of apoptosis in human A375 cells expressing p53 wild type assessed as increase in p53 levels at 0.5 uM after 24 hrs by western blot analysis; format: functional, cell-based; outline: as §4
RPMI-7951 [12] = test: Induction of apoptosis in human RPMI7951 cells expressing p53 mutant assessed as decrease in lysosomal H+ concentration at 0.5 uM after 24 and 48 hrs by flow cytometric analysis; format: functional, cell-based
Outline: (§5)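 Cells were loaded with LysoTracker Green (75 nM) for 15 min at 37 °C before treatment with 0.5 µM for the indicated times. After washing, mean fluorescence was quantified by flow cytometry. For p53 knockdown, A375 cells (6 × 10^4/well, antibiotic-free DMEM) were transfected with 30 nM tp53 siRNA or non-target siRNA using Lipofectamine RNAiMAX and harvested at 24 h.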

RPMI-7951 [13] = test: Cytotoxicity against human RPMI7951 expressing p53 mutant cells assessed as colony formation at 0.5 uM after 10 days by SRB assay; format: functional, cell-based
Outline: (§6)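 Cells were seeded at 100 per well and treated from the second day. Medium containing 0.5 µM agent was renewed every 3 days. After 10 days of treatment, colonies were stained with SRB and photographed. Three independent experiments.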

RPMI-7951 [14] = test: Induction of apoptosis in human RPMI7951 cells expressing p53 mutant assessed as increased release of cytochrome c to cytosol at 0.5 uM by immunofluorescent staining analysis; format: functional, cell-based; outline: as §2
A-375 [15] = test: Induction of apoptosis in human A375 cells expressing p53 wild type assessed as increase in p53 mRNA level by RT- qPCR analysis; format: functional, cell-based; conditions: TDE = time-dependent effect; outline: as §3
A-375 [16] = test: Effect on cell cycle distribution in human A375 cells expressing p53 wild type assessed as number of cells at G0/G1 phase at 0.5 uM after 24 hrs by FACS analysis Rvb = 74.1 %); format: functional
A-375 [17] = test: Induction of apoptosis in human A375 cells expressing p53 wild type assessed as increase in cleaved PARP levels at 0.5 uM after 24 hrs by western blot analysis; format: functional, cell-based; outline: as §4
A-375 [18] = test: Decrease in Cdc25c level in human A375 cells expressing p53 wild type at 0.5 uM after 24 hrs by western blot analysis; format: functional, cell-based; outline: as §4
Mus musculus = test: Toxicity in ICR mouse xenografted with mouse B16 cells assessed as change in body weight at 2 to 4 mg/kg, iv; format: organism-based; conditions: in vivo
Outline: (§7)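 Female ICR mice, seven weeks old, inoculated s.c. in the footpad with 1 × 10^6 B16 cells in 20 µl PBS. Once tumors reached a mean diameter of 4-7 mm (day 0), mice were randomized into groups of three and dosed i.v. at 0, 2, 4 mg/kg. Two perpendicular tumor diameters and body weight were taken at least 3 times weekly. T/C% was calculated from relative tumor volume; body weight is expressed as % of day 0. Statistics by t-test.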

A-375 [19] = test: Induction of apoptosis in human A375 cells transfected with siRNA p53 assessed as decrease in lysosomal H+ concentration at 0.5 uM after 24 and 48 hrs by flow cytometric analysis; format: functional, cell-based; outline: as §5
A-375 [20] = test: Effect on cell cycle distribution in human A375 cells expressing p53 wild type assessed as number of cells at G2/M phase at 0.5 uM after 24 hrs by FACS analysis (reference value: 12.1 %); format: functional
RPMI-7951 [21] = test: Induction of apoptosis in human RPMI7951 cells expressing p53 mutant assessed as PARP cleavage at 0.5 uM after 24 hrs by western blot analysis; format: functional, cell-based
A-375 [22] = test: Induction of apoptosis in human A375 cells expressing p53 wild type assessed as decrease in bcl-xl mRNA level by RT- qPCR analysis; format: functional, cell-based; conditions: TDE = time-dependent effect; outline: as §3
A-375 [23] = test: Induction of apoptosis in human A375 cells expressing p53 wild type assessed as decrease in mitochondrial membrane potential at 0.5 uM after 12 hrs by DiOC6 dye based flow cytometry; format: functional, cell-based
Outline: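 A375 cells were treated with 0.5 µM for 0, 12 and 24 h, labeled with DiOC6 and analyzed by flow cytometry. Three independent experiments.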

A-375 [24] = test: Induction of apoptosis in human A375 cells expressing p53 wild type assessed as decrease in Bcl-xl levels at 0.5 uM after 24 hrs by western blot analysis; format: functional, cell-based; outline: as §4
A-375 [25] = test: Induction of DNA damage in human A375 cells expressing p53 wild type assessed as increase in ATR/ATM activation at 0.5 uM after 24 hrs by immuohistochemistry analysis; format: functional, cell-based
Outline: (§8)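 A375 cells on coverslips (1 × 10^4) were treated with 0.5 µM for 24 h. Cells were fixed in 4% formaldehyde for 5 min at 4 °C, permeabilized with 0.5% Triton X-100, and blocked with 5% BSA at 37 °C for 45 min. Primary antibodies were applied for 1 h at RT: mouse anti-p-ATR and anti-p-ATM 1:1000, anti-8-oxoguanine 1:250, COX IV and cytochrome c 1:1000. Secondary antibodies (rhodamine for 8-oxoguanine) followed for 30 min. DAPI counterstain.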

A-375 [26] = test: Induction of apoptosis in human A375 cells expressing p53 wild type assessed as increase release of cytochrome c from mitochondria to cytosol at 0.5 uM after 24 hrs by immunofluorescence analysis; format: functional, cell-based; outline: as §8
A-375 [27] = test: Induction of apoptosis in human A375 cells expressing p53 wild type assessed as lysosomal H+ concentration at 0.5 uM after 24 and 48 hrs by flow cytometric analysis; format: functional, cell-based; outline: as §5
B16 [28] = test: Induction of apoptosis in mouse B16 cells at 0.5 uM after 24 hrs by FITC-annexin V/PI staining based fluorescence microscopy; format: functional, cell-based
Outline: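 B16 cells were seeded on coverslips at 3 × 10^5 per well, allowed to attach for 24 h, then exposed to 0.5 µM for 24 h. After PBS washes, cells were stained with annexin V-FITC and PI (plus Hoechst33258) for at least 15 min at RT in the dark and viewed by fluorescence microscopy.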

A-375 [29] = test: Cytotoxicity against human A375 cells expressing p53 wild type assessed as colony formation at 0.5 uM after 10 days by SRB assay; format: functional, cell-based; outline: as §6
A-375 [30] = test: Effect on cell cycle distribution in human A375 cells expressing p53 wild type assessed as number of cells at subG1 phase at 0.5 uM after 24 hrs by FACS analysis (reference value: 1 %); format: functional
B16 [31] = test: Antitumor activity against mouse B16 cells xenografted in ICR mouse assessed as decrease in tumor growth administered via interavenous; format: functional, cell-based; outline: as §7
A-375 [32] = test: Induction of DNA lesion in human A375 cells expressing p53 wild type assessed as increase in 8-oxoguanine expression at 0.5 uM after 24 hrs by immunohistochemical analysis; format: functional, cell-based; outline: as §8

In the case of COc1cc2c(cc1OCCCCCCNC(=O)c1cc(OC)c(OC)c(OC)c1)N=C[C@@H]1CCCN1C2=O, the viability at 1 µM (A-375 [1]) is reported as 86.5%, the viability at 24 h, 1 µM [2] is reported as 94.9% and the viability at 1 µM (MCF7) is reported as 95.4%. The viability at 1 µM (A549) was 101%, the viability at 1 µM [3] was 92.4% and the viability at 1 µM [4] was 69.6%.

With COc1cc2c(cc1OCCCCOc1cc(OC)c(OC)c(OC)c1)N=C[C@@H]1CCCN1C2=O the Activity (RPMI-7951 [5]) was “Active”, the Activity (A-375 [6]) was “Active” and the Activity (A-375 [7]) was “tde”. The viability at 1 µM (A-375 [1]) was 37.4%, the Activity (A-375 [8]) was 47.9% and the Activity (A-375 [9]) was “Active”. The Activity (A-375 [10]) was “Active”, the Activity (A-375 [11]) was “Active” and the Activity (RPMI-7951 [12]) was “Active”. The inhibition (RPMI-7951 [13]) was “Active”, the Activity (RPMI-7951 [14]) was “Active” and the viability at 24 h, 1 µM [2] was 109%. For the same compound, the Activity (A-375 [15]) was “tde”, the Activity (A-375 [16]) was 32.6% and the viability at 1 µM (MCF7) was 55.3%. The Activity (A-375 [17]) was “Active”, the inhibition (A-375 [18]) was “Active” and the Activity (Mus musculus) was “Non-toxic”. The viability at 1 µM (A549) was 77.9%, the Activity (A-375 [19]) was “Active” and the Activity (A-375 [20]) was 4.8%. For the same compound, the Activity (RPMI-7951 [21]) was “Active”, the Activity (A-375 [22]) was “tde” and the Activity (A-375 [23]) was “Active”. The Activity (A-375 [24]) was “Active”, the Activity (A-375 [25]) was “Active” and the Activity (A-375 [26]) was “Active”. For the same compound, the Activity (A-375 [27]) was “inactive”, the viability at 1 µM [3] was 73% and the Activity (B16 [28]) was “Active”. For the same compound, the inhibition (A-375 [29]) was “Active”, the Activity (A-375 [30]) was 15.8% and the inhibition (B16 [31]) was “Dose-dependent effect”. The Activity (A-375 [32]) was “Active” and the viability at 1 µM [4] was 62.3%.

In the case of COc1cc2c(cc1OCCCCNC(=O)c1cc(OC)c(OC)c(OC)c1)N=C[C@@H]1CCCN1C2=O, the viability at 1 µM (A-375 [1]) is reported as 79.5%, the viability at 24 h, 1 µM [2] is reported as 98.2% and the viability at 1 µM (MCF7) is reported as 96.3%. For the same compound, the viability at 1 µM (A549) was 100%, the viability at 1 µM [3] was 95% and the viability at 1 µM [4] was 83%.

COc1cc2c(cc1OCCCCCNC(=O)c1cc(OC)c(OC)c(OC)c1)N=C[C@@H]1CCCN1C2=O gave a viability at 1 µM (A-375 [1]) of 74.7%, a viability at 24 h, 1 µM [2] of 98.7% and a viability at 1 µM (MCF7) of 101%. The viability at 1 µM (A549) was 96.8%, the viability at 1 µM [3] was 96.9% and the viability at 1 µM [4] was 111%.
